Results: ChEMBL document CHEMBL1150387, “Development and experimental validation of a docking strategy for the generation of kinase-targeted libraries” (J Med Chem, 2008)

What was measured:
[1] = molecular target: Focal adhesion kinase 1 (Homo sapiens) (UniProt Q05397); assay: Inhibition of FAK at 10 uM by HTRF assay relative to control
Method in brief: (§1)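 HTRF kinase assay, one panel of kinases. Inhibitor stock 50 µM in 100% DMSO; tested at 10 µM. ATP and substrate at final levels near Km. Final buffer: 50 mM Hepes/NaOH pH 7.4, 40 µM Na3VO4, 0.005% Tween-20, 1 mM DTT, MnCl2 or MgCl2 at kinase-dependent levels. Started by adding ATP/substrate. Reaction run at room temperature, time varied by kinase. Detection mix in 50 mM Hepes pH 7.4, 0.1% BSA, 150 mM KF, incubated ≥1 h at room temperature. Activity expressed as % of uninhibited control; n=2.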

[2] = molecular target: Epidermal growth factor receptor (Homo sapiens) (UniProt P00533); assay: Inhibition of EGFR at 10 uM by HTRF assay relative to control; method in brief: as §1
Chain of Epidermal growth factor receptor (Homo sapiens) (P00533 whole entry): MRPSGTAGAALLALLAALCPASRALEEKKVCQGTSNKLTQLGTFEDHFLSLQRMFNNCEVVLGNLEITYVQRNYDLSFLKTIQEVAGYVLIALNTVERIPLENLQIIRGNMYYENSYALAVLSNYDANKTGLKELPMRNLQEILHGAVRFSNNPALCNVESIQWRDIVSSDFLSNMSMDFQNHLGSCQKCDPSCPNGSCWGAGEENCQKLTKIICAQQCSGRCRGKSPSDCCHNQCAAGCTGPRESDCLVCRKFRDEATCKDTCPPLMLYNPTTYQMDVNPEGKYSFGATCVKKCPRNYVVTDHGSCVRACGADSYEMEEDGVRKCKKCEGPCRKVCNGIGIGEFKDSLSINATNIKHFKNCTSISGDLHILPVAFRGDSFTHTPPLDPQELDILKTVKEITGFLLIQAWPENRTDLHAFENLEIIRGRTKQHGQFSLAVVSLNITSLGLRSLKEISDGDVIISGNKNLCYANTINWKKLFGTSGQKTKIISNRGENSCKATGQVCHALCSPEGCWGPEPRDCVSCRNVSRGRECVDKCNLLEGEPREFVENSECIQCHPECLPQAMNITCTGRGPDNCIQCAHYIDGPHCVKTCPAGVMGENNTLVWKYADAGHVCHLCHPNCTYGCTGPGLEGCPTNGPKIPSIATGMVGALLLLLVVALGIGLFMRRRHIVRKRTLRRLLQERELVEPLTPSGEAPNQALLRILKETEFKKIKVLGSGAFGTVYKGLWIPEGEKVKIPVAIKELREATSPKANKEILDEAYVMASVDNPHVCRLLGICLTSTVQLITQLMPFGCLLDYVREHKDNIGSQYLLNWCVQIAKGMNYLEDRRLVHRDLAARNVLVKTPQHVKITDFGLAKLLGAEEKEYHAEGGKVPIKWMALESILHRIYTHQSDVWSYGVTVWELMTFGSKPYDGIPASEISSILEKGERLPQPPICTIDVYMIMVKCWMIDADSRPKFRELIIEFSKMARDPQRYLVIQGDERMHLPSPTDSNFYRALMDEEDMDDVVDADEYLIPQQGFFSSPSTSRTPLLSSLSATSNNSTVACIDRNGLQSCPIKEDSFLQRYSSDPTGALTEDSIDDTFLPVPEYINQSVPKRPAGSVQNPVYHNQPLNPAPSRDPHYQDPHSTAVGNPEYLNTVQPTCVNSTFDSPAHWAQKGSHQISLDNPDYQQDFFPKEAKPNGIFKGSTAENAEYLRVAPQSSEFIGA

[3] = molecular target: Protein-tyrosine kinase 6 (Homo sapiens) (UniProt Q13882); assay: Inhibition of Brk at 10 uM by HTRF assay relative to control; method in brief: as §1
Chain of Protein-tyrosine kinase 6 (Homo sapiens) (Q13882 whole entry, looked up): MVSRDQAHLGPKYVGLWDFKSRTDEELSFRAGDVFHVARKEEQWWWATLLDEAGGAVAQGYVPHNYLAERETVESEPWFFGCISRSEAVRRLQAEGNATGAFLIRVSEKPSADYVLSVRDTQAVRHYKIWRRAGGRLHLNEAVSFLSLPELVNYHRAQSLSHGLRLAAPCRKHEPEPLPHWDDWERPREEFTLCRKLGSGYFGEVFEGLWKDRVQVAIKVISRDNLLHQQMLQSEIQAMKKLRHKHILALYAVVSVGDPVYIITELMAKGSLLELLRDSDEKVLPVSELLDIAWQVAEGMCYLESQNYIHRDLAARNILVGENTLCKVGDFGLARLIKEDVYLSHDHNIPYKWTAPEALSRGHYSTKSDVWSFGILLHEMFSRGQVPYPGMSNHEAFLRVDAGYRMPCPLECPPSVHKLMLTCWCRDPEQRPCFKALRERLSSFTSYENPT

[4] = molecular target: Vascular endothelial growth factor receptor 2 (Homo sapiens) (UniProt P35968); assay: Inhibition of KDR at 10 uM by HTRF assay relative to control; method in brief: as §1
[5] = molecular target: Mitogen-activated protein kinase 8 (Homo sapiens) (UniProt P45983); assay: Inhibition of JNK1 at 10 uM by HTRF assay relative to control; method in brief: as §1
[6] = molecular target: Proto-oncogene tyrosine-protein kinase Src (Homo sapiens) (UniProt P12931); assay: Inhibition of Src at 10 uM by HTRF assay relative to control; method in brief: as §1
[7] = molecular target: Mitogen-activated protein kinase 14 (Homo sapiens) (UniProt Q16539); assay: Inhibition of p38alpha at 10 uM by HTRF assay relative to control; method in brief: as §1
Chain of Mitogen-activated protein kinase 14 (Homo sapiens) (Q16539 whole entry): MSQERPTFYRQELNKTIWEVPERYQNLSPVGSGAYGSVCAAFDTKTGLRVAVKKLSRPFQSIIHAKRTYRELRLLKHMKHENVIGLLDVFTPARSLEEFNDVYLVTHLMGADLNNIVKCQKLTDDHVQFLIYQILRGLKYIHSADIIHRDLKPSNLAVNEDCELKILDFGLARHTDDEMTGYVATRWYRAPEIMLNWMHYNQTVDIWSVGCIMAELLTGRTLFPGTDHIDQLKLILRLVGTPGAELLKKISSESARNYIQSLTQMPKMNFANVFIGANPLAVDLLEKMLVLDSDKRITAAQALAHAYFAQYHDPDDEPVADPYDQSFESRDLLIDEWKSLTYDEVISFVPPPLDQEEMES

[8] = molecular target: Tyrosine-protein kinase ABL1 (Homo sapiens) (UniProt P00519); assay: Inhibition of Abl at 10 uM by HTRF assay relative to control; method in brief: as §1
Chain of Tyrosine-protein kinase ABL1 (Homo sapiens) (P00519 whole entry): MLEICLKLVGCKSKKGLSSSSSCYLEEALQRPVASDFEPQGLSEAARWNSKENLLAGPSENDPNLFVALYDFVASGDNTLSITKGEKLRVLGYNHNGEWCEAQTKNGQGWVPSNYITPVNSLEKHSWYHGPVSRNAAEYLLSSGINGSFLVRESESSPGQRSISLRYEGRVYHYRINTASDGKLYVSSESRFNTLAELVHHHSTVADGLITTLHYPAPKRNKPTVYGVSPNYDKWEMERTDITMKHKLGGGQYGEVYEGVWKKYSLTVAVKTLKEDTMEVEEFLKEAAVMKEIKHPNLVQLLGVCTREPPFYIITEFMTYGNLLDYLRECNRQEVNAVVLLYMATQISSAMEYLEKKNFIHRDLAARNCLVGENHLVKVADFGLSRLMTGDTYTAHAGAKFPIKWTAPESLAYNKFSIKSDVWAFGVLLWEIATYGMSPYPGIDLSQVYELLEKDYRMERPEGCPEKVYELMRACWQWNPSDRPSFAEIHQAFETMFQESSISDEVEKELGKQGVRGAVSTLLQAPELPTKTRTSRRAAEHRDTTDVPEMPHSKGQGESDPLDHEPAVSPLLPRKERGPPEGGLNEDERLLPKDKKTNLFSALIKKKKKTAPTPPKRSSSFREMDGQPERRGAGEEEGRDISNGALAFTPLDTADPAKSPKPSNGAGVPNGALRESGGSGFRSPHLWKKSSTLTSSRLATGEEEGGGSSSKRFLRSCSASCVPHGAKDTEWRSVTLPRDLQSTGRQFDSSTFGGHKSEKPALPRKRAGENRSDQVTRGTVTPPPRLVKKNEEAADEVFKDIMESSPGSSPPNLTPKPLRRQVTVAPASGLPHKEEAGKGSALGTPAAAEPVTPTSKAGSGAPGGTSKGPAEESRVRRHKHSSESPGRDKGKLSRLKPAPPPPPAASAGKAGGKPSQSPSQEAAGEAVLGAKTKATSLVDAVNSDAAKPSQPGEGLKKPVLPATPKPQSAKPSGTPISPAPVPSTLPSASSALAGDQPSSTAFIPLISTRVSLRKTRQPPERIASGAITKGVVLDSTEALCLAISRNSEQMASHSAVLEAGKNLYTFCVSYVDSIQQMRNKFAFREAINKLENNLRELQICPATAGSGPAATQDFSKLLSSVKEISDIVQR

[9] = molecular target: T1, Tyrosine-protein kinase ZAP-70 (Homo sapiens) (UniProt P43403); assay: Inhibition of ZAP70 at 10 uM by HTRF assay relative to control; method in brief: as §1
T1 sequence (whole entry): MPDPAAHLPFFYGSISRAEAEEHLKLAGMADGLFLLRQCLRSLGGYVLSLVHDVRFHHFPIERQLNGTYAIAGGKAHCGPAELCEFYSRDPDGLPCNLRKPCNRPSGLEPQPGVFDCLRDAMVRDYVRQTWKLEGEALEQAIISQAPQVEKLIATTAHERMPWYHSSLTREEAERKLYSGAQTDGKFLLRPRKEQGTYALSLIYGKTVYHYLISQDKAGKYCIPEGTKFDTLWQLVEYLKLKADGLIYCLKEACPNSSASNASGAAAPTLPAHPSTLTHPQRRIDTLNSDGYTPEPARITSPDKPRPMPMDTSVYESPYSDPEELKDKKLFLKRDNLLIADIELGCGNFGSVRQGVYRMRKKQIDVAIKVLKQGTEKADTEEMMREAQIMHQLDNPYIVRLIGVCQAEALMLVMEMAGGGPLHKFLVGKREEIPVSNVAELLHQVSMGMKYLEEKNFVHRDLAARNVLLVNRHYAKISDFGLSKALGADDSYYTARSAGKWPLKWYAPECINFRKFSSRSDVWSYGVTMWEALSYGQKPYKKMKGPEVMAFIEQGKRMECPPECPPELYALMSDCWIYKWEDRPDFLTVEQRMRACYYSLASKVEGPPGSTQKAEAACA

[10] = molecular target: T2, Mitogen-activated protein kinase 12 (Homo sapiens) (UniProt P53778); assay: Inhibition of p38-gamma at 10 uM by HTRF assay relative to control; method in brief: as §1
T2 sequence (whole entry): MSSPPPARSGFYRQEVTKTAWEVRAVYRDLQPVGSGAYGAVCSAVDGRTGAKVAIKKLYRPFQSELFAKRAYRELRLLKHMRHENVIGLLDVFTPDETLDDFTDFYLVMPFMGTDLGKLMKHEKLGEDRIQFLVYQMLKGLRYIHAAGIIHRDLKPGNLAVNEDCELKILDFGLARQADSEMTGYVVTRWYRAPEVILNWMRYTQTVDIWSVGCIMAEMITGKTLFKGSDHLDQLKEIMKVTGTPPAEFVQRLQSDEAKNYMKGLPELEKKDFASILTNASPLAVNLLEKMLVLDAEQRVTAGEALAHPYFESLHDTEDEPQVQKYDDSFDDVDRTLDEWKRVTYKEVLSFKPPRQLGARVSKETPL

[11] = Inhibition of IRK at 10 uM by HTRF assay relative to control; method in brief: as §1
[12] = molecular target: Tyrosine-protein kinase Lyn (Homo sapiens) (UniProt P07948); assay: Inhibition of Lyn at 10 uM by HTRF assay relative to control; method in brief: as §1
[13] = molecular target: 3-phosphoinositide-dependent protein kinase 1 (Homo sapiens) (UniProt O15530); assay: Inhibition of PDK1 at 10 uM by HTRF assay relative to control
Chain of 3-phosphoinositide-dependent protein kinase 1 (Homo sapiens) (O15530 whole entry, looked up): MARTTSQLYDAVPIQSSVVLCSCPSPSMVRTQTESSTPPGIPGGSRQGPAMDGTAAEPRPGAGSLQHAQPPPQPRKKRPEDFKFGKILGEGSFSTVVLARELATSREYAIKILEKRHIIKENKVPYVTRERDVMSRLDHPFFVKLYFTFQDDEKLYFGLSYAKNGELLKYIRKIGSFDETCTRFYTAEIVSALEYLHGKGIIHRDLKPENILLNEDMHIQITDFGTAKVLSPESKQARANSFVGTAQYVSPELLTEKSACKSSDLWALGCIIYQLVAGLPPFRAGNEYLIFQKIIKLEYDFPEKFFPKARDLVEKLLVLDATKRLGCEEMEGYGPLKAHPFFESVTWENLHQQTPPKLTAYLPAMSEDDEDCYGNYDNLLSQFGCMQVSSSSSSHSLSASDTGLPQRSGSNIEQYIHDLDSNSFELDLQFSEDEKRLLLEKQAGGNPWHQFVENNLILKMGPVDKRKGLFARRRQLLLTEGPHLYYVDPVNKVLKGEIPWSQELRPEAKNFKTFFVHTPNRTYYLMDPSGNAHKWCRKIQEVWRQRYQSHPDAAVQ

[14] = molecular target: T3, Inhibitor of nuclear factor kappa-B kinase subunit beta (Homo sapiens) (UniProt O14920); assay: Inhibition of IKK-beta at 10 uM by HTRF assay relative to control; method in brief: as §1
T3 sequence (whole entry): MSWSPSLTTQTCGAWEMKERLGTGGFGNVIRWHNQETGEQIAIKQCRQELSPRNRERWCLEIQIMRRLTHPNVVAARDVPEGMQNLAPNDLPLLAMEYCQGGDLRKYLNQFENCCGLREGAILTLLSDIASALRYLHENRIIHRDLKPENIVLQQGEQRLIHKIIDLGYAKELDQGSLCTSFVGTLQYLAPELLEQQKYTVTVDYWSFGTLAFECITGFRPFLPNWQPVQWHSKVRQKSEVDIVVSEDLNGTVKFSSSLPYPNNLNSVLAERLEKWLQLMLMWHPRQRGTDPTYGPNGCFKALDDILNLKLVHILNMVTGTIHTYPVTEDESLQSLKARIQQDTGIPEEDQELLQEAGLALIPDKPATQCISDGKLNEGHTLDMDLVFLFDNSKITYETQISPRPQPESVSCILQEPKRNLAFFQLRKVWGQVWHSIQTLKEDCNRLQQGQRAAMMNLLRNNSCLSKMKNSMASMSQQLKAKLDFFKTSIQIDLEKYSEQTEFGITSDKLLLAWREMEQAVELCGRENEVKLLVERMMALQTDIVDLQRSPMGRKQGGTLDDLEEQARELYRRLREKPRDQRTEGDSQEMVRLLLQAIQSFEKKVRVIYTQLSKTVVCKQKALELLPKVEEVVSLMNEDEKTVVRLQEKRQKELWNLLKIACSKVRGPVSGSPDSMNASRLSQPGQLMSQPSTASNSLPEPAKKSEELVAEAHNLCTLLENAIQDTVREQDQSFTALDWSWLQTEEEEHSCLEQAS

Chain of Focal adhesion kinase 1 (Homo sapiens) (Q05397 2-1052 limits assumed): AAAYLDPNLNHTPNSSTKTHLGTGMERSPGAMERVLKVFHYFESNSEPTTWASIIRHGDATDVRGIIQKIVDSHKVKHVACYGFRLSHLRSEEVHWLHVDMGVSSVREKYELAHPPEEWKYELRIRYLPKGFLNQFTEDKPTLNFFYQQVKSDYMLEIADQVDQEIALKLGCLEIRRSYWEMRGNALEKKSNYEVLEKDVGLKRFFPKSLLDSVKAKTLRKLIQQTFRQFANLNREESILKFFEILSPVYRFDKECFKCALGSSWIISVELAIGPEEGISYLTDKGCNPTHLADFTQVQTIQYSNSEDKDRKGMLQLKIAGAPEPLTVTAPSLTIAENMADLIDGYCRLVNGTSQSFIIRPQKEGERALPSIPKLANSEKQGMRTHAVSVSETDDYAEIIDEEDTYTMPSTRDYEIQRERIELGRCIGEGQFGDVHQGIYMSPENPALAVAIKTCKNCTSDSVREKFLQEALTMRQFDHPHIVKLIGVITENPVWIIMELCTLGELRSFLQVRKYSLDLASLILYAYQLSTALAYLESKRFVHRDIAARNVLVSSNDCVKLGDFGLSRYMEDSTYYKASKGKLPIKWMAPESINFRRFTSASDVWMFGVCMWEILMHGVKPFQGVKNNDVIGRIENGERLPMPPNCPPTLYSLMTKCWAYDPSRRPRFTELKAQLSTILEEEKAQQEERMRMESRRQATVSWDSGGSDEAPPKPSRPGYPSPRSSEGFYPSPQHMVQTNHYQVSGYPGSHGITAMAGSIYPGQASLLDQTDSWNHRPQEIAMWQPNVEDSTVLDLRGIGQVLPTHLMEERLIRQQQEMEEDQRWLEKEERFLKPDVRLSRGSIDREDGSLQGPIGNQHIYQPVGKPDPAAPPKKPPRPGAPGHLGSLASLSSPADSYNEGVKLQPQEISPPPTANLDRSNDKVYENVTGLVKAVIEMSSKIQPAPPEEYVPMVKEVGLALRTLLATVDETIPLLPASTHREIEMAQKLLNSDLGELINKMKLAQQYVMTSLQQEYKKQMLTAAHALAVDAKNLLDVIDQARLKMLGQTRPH

Row | Compound | inhibition [1] [%] | inhibition [2] [%] | inhibition [3] [%] | inhibition [4] [%] | inhibition [5] [%] | inhibition [6] [%] | inhibition [7] [%] | inhibition [8] [%] | inhibition [9] [%] | inhibition [10] [%] | inhibition [11] [%] | inhibition [12] [%] | inhibition [13] [%] | inhibition [14] [%]
1 | COc1ccc(-c2noc(CN3CCN(c4cc(Nc5cccc(O)c5)ncn4)CC3)n2)cc1 | 3 | 17 | 5 | 0 | 0 | 3 | 1 | 0 | 0 | 0 | 0 | 3 | 4 | 2
2 | COc1cccc(Nc2cc(Nc3cccc(C(=O)N(C)CCc4ccccn4)c3)nc(N)n2)c1 | 11 | 36 | 21 | 7 | 19 | 6 | 5 | 8 | 3 | 3 | 6 | 9 | 4 | 6
3 | CC(=O)N1CCN(C(=O)c2cccc(Nc3cc(N(C)c4cccc(C)c4)ncn3)c2)CC1 | 17 | 99 | 1 | 41 | 0 | 17 | 4 | 47 | 9 | 3 | 0 | 29 | 0 | 1
4 | O=C(NCc1cccnc1)c1cccc(-c2ccc(Nc3ccc4ncsc4c3)nn2)c1 | 67 | 27 | 48 | 62 | 55 | 11 | 0 | 23 | 11 | 5 | 73 | 48 | 4 | 52
5 | O=C(NCc1ccncc1)c1cccc(Nc2cc(Nc3cccc(Br)c3)ncn2)c1 | 12 | 100 | 10 | 22 | 28 | 30 | 37 | 31 | 9 | 0 | 0 | 29 | 4 | 4
6 | COC[C@@H]1CCCN1C(=O)C1CCCN1c1cc(Nc2cccc(Br)c2)ncn1 (stereo partly drawn) | 5 | 0 | 3 | 0 | 0 | 3 | 0 | 7 | 0 | 0 | 0 | 0 | 0 | 1
7 | Clc1ccc2sc(CN3CCN(c4ncnc5c4CN(Cc4ccccc4)CC5)CC3)cc2c1 | 1 | 0 | 2 | 11 | 3 | 0 | 10 | 1 | 5 | 2 | 7 | 17 | 3 | 10

The remaining lines, values ahead:

Row | inhibition [1] [%] | inhibition [2] [%] | inhibition [3] [%] | inhibition [4] [%] | inhibition [5] [%] | inhibition [6] [%] | inhibition [7] [%] | inhibition [8] [%] | inhibition [9] [%] | inhibition [10] [%] | inhibition [11] [%] | inhibition [12] [%] | inhibition [13] [%] | inhibition [14] [%] | Compound
8 | 2 | 2 | 17 | 4 | 0 | 4 | 8 | 0 | 0 | 3 | 0 | 13 | 0 | 9 | COC[C@@H]1CCCN1C(=O)[C@@H]1CCCN1c1cc(Nc2cccc(OC)c2)nc(N)n1
9 | 10 | 91 | 16 | 13 | 71 | 10 | 11 | 25 | 6 | 17 | 0 | 2 | 1 | 4 | COc1cccc(Nc2cc(Nc3cccc(C(=O)NCCCn4ccnc4)c3)nc(N)n2)c1
10 | 5 | 0 | 16 | 3 | 9 | 0 | 6 | 6 | 2 | 3 | 0 | 6 | 3 | 3 | Cc1cccc(N(C)c2cc(N3CCN(C(=O)Cc4c[nH]c5ccccc45)CC3)ncn2)c1
11 | 6 | 97 | 11 | 31 | 0 | 15 | 5 | 49 | 4 | 1 | 0 | 14 | 0 | 8 | Cc1cccc(N(C)c2cc(Nc3cccc(C(=O)N(C)CCc4ccccn4)c3)ncn2)c1
12 | 3 | 0 | 14 | 6 | 1 | 2 | 8 | 6 | 2 | 0 | 0 | 6 | 0 | 4 | COc1cccc(Nc2cc(N3CCC[C@H]3C(=O)NCCc3ccc(O)cc3)nc(N)n2)c1
